Series [1] has as its system Pancreatic acinar cell. Nature of the series: Inhibition of taurolithocholate acid 3-sulfate-induced necrosis in CD1 mouse pancreatic acinar cells at 1 uM after 30 mins by propidium iodide staining based confocal microscopic analysis. The series is classed as functional. A digest of the protocol:
(§1)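 Freshly isolated murine pancreatic acinar cells were exposed to the pancreatitis toxin taurolithocholate acid 3-sulphate (500 µM) with inhibitor at 0.1, 1.0 and 10 µM or at 1 and 10 µM.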

The nature of series [2]: Cytotoxicity against CD1 mouse pancreatic acinar cells at 1 to 10 uM after 30 mins by propidium iodide staining based confocal microscopic analysis. The conditions noted are these: pancreatic acinar cell, 0.5 h. A digest of the protocol:
(§2)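 As a parallel cytotoxicity control, freshly isolated murine pancreatic acinar cells were exposed to compounds alone, without TLCS, at 0.1, 1.0 and 10 µM or at 1 and 10 µM. Necrotic cell death was scored.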

Series [3] concerns Pancreatic acinar cell. Nature of the series: Inhibition of taurolithocholate acid 3-sulfate-induced necrosis in CD1 mouse pancreatic acinar cells at 10 uM after 30 mins by propidium iodide staining based confocal microscopic analysis. The series is classed as functional. A digest of the protocol:
as §1

A short description of series [4]: Cytotoxicity against CD1 mouse pancreatic acinar cells at 10 uM after 30 mins by propidium iodide staining based confocal microscopic analysis. Conditions: pancreatic acinar cell, 0.5 h. In short, it runs like this:
as §2

Series [5] has as its system Pancreatic acinar cell. Nature of the series: Inhibition of taurolithocholate acid 3-sulfate-induced necrosis in CD1 mouse pancreatic acinar cells at 1 to 10 uM after 30 mins by propidium iodide staining based confocal microscopic analysis. It counts as functional. A digest of the protocol:
as §1

For series [6], the system named is Pancreatic acinar cell. Nature of the series: Inhibition of taurolithocholate acid 3-sulfate-induced change in mitochondrial membrane potential in CD1 mouse pancreatic acinar cells at 0.1 to 10 uM after 30 mins by tetramethyl rhodamine methyl ester dye based fluorescence analysis. The series is classed as functional, cell membranes.
The test system of series [7] is Pancreatic acinar cell. In words: Inhibition of taurolithocholate acid 3-sulfate-induced necrosis in human pancreatic acinar cells at 10 uM after 30 mins by propidium iodide staining based confocal microscopic analysis. The series is classed as functional.
A short description of series [8]: Cytotoxicity against CD1 mouse pancreatic acinar cells at 0.1 to 10 uM after 30 mins by propidium iodide staining based confocal microscopic analysis. The conditions noted are these: pancreatic acinar cell, 0.5 h. A digest of the protocol: as §2

The structures appear in SMILES notation. Calls of active or inactive are those of the source. No cut-off for these calls is given here.

As for `CCOC(=O)[C@H](CCSC)NC(=O)NCc1ccc(N)cc1`, in the series with Pancreatic acinar cell [1], the inhibition result is “inactive”. Besides, the Activity entry in series [2] is listed as “Non-toxic”. The inhibition entry in the series with Pancreatic acinar cell [3] is “Active”.

On to `Nc1ccc(CNC(=O)NCC(=O)N2CCC[C@@H]2c2ccccc2Br)cc1`, for which, in the series with Pancreatic acinar cell [1], the inhibition result is “inactive”. Moreover, the Activity entry in series [4] was “Toxic”. The inhibition entry with Pancreatic acinar cell [3] is “Active”.

As to `CSCC[C@H](NC(=O)NCc1ccc(N)cc1)C(=O)N1CCC[C@H]1c1ccccc1SC`, the inhibition result in the series with Pancreatic acinar cell [5], in the series on Pancreatic acinar cell [6] and in the series on Pancreatic acinar cell [7] was “Active” in each case. Besides, in series [8], the Activity entry was “Non-toxic”.

Values taken from ChEMBL document CHEMBL3797189, “Small Molecule Inhibitors of Cyclophilin D To Protect Mitochondrial Function as a Potential Treatment for Acute Pancreatitis” (J Med Chem, 2016).
